≈ marks a conversion by molar mass, not a printed value.
Assays:
[1] = target: T1, Sphingosine 1-phosphate receptor 3 (Homo sapiens, UniProt Q99500); test: Agonist activity at human S1P3 receptor expressed in CHO-K1 cells co-expressing Gq/i5 G-protein assessed as calcium mobilization by FLIPR assay; assay type: functional, cell-based
[2] = Plasma concentration in Lewis rat at 30 mg/kg, po after 24 hrs; assay type: ADME, organism-based; set-up: dose 30 mg/kg, route oral
Rattus norvegicus [3] = test: Immunosuppressive activity in Lewis rat assessed as reduction in circulating peripheral lymphocyte count at 30 mg/kg, po after 24 hrs relative to control; assay type: functional; set-up: scale not given: the % may be the effect or the level left
[4] = target: T2, Sphingosine 1-phosphate receptor 1 (Homo sapiens, UniProt P21453); test: Agonist activity at human S1P1 receptor expressed in human U2OS cells co-expressing eGFP assessed as receptor internalization into cytoplasm using Hoechst dye staining relative to 1-(4-(6-benzylbenzofuran-2-yl)-3- fluorobenzyl)azetidine-3-carboxylic acid; assay type: functional, cell-based
T2 sequence (P21453 whole entry): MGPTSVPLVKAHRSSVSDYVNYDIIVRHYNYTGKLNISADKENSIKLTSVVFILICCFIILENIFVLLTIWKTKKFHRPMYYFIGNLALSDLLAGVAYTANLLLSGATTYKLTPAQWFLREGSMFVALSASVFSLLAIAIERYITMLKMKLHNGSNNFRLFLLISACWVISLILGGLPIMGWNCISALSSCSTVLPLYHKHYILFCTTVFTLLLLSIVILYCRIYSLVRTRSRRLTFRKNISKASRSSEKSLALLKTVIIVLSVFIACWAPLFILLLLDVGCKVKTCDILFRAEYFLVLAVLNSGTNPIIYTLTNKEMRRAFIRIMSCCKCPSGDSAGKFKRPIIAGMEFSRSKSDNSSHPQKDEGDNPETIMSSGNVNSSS

[5] = Intrinsic clearance in rat liver microsomes assessed per mg of protein after 30 mins; assay type: ADME, Microsome; details: read-out: CLH
How it was run: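 Test compound incubated with rat liver microsomes for 30 min. Percent turnover measured and used to estimate intrinsic clearance.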

[6] = Solubility of the compound in phosphate-buffered saline at pH 7.4; assay type: physicochemical
How it was run: (§1)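 Compound solubility measured separately in 0.010 M aqueous HCl, in PBS at pH 7.4, and in simulated intestinal fluid.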

[7] = Apparent permeability of the compound in pig LLC-PK1 cells; assay type: ADME, cell-based, Sus scrofa
How it was run: (§2)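 LLC-PK1 porcine proximal tubule cell monolayers; apparent permeability (Papp) of test compound through the cells measured, along with efflux ratio.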

[8] = Efflux ratio of permeability in pig LLC-PK1 cells; assay type: ADME, cell-based, Sus scrofa; how it was run: as §2
[9] = Solubility of the compound in simulated intestinal fluid at pH 7.4; assay type: physicochemical; how it was run: as §1
[10] = target: T2, Sphingosine 1-phosphate receptor 1; test: Agonist activity at human S1P1 receptor expressed in human U2OS cells co-expressing eGFP assessed as receptor internalization into cytoplasm using Hoechst dye staining; assay type: functional, cell-based
[11] = Solubility of the compound in 0.010 M aqueous hydrogen chloride at pH 7.4; assay type: physicochemical; details: in the assay text read “hydrogen chloride” for “hydrogen chloride at pH 7.4”; how it was run: as §1
[12] = Plasma protein binding in rat; assay type: ADME, cell-free; details: read-out: PPB (converted)
How it was run: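 Rat plasma protein binding measured in vitro, with bound and free compound separated by ultracentrifugation; reported as percent bound.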

Rattus norvegicus [13] = test: Immunosuppressive activity in Lewis rat assessed as reduction in circulating peripheral lymphocyte count at 3 mg/kg, po after 24 hrs relative to control; assay type: functional; set-up: scale not given: the % may be the effect or the level left
How it was run: (§3)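 Female Lewis rats (N = 5/group) given a single oral dose (0.30, 1.0 or 3.0 mg/kg) in 20% Captisol or HPBCD, 1% HPMC, 1% Pluronic F68, pH 2.0 with MSA. At 24 h, blood lymphocytes were counted as percent of vehicle control and total plasma compound measured. Significance by ANOVA/Dunnett's test versus vehicle.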

[14] = Clearance in Sprague-Dawley rat at 1 mg/kg, iv; assay type: ADME, organism-based; set-up: dose 1 mg/kg, route intravenous; details: Sprague-Dawley, in vivo
How it was run: (§4)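 Single intravenous dose of 1 mg/kg in DMSO vehicle to male Sprague–Dawley rats (N = 3/group). Clearance, steady-state volume of distribution and half-life were determined from plasma levels.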

Rattus norvegicus [15] = test: Immunosuppressive activity in Lewis rat assessed as reduction in circulating peripheral lymphocyte count at 1 mg/kg, po after 24 hrs relative to control; assay type: functional; set-up: scale not given: the % may be the effect or the level left; how it was run: as §3
Rattus norvegicus [16] = test: Ratio of AUC (0 to 24 hrs) at 100 mg/kg, po to AUC (0 to 24 hrs) at 3 mg/kg, po in Sprague-Dawley rat; assay type: ADME, organism-based; details: in vivo
How it was run: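 Male Sprague–Dawley rats (N = 3/group) each received a single oral dose of 3 or 100 mg/kg, in 20% Captisol, 1% HPMC, 1% Pluronic F68, adjusted to pH 2.0 with MSA.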

[17] = Plasma concentration in Lewis rat at 3 mg/kg, po after 24 hrs; assay type: ADME, organism-based; set-up: dose 3 mg/kg, route oral; how it was run: as §3
[18] = Plasma concentration in Lewis rat at 1 mg/kg, po after 24 hrs; assay type: ADME, organism-based; set-up: dose 1 mg/kg, route oral; how it was run: as §3
[19] = Oral bioavailability in Sprague-Dawley rat at 3 mg/kg; assay type: ADME, organism-based; details: Sprague-Dawley, in vivo
How it was run: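 Bioavailability in male Sprague–Dawley rats (N = 3/group), calculated from AUC0–∞ values obtained after a 1 mg/kg iv dose (DMSO vehicle) and a 3 mg/kg po dose (20% Captisol, 1% HPMC, 1% pluronic F68, pH 2.0 with MSA).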

[20] = Volume of distribution at steady state in Sprague-Dawley rat at 1 mg/kg, iv; assay type: ADME, organism-based; set-up: dose 1 mg/kg, route intravenous; details: in vivo, read-out: Vdss; how it was run: as §4
[21] = Half life in Sprague-Dawley rat at 1 mg/kg, iv; assay type: ADME, organism-based; set-up: dose 1 mg/kg, route intravenous; details: in vivo; how it was run: as §4
[22] = AUC (0 to 24 hrs) in Sprague-Dawley rat at 100 mg/kg, po; assay type: ADME, organism-based; set-up: time < 24 hr, dose 100 mg/kg, route oral; details: plasma
[23] = AUC (0 to 24 hrs) in Sprague-Dawley rat at 3 mg/kg, po; assay type: ADME, organism-based, Plasma; set-up: time < 24 hr, dose 3 mg/kg, route oral; details: Sprague-Dawley, plasma
Rattus norvegicus [24] = test: Immunosuppressive activity in po dosed Lewis rat assessed as reduction in circulating peripheral lymphocyte count after 24 hrs; assay type: functional, organism-based; how it was run: as §3
[25] = Plasma concentration in Lewis rat at 0.3 mg/kg, po after 24 hrs; assay type: ADME, organism-based; set-up: dose 0.3 mg/kg, route oral; how it was run: as §3
[26] = target: T1, Sphingosine 1-phosphate receptor 3; test: Agonist activity at human S1P3 receptor expressed in CHO-K1 cells co-expressing Gq/i5 G-protein assessed as calcium mobilization by FLIPR assay relative to S1P; assay type: functional, cell-based
How it was run: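 Ca2+ mobilization in CHO-K1 cells expressing hS1P3 and a chimeric Gq/i5 G-protein. Efficacy expressed as % relative to S1P; compounds not reaching >10% of control activity reported as greater than the highest concentration tested.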

T1 sequence (Q99500 whole entry): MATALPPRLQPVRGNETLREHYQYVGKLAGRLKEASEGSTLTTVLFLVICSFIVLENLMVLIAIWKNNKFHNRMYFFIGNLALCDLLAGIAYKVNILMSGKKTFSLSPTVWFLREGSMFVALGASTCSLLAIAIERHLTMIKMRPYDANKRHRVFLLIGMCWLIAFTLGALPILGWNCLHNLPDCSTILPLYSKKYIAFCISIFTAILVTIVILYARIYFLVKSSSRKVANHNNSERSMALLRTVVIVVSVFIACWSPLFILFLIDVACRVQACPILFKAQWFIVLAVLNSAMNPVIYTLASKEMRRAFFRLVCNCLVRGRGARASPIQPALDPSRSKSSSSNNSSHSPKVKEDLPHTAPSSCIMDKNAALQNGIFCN

Row | Structure (SMILES) | EC50 [1] [µM] | Efficacy [4] [%] | microsomal CLint [5] [µL/min/mg] | solubility [6] [µg/mL] | Papp [7] [×10⁻⁶ cm/s] | efflux ratio [8] | solubility [9] [µg/mL] | EC50 [10] [µM] | solubility [11] [µg/mL] | Activity (Rattus norvegicus [15]) [%] | concentration at 24 h [18] [ng/mL] | also measured
1 | FC(F)(F)c1cccc(-c2noc(-c3cc(-c4ccccc4)c(C(F)(F)F)s3)n2)c1 | > 25 | 86 |  |  |  |  |  |  |  |  |  | concentration at 24 h [2]: 1100 ng/mL; Activity (Rattus norvegicus [3]): -66%
2 | Cn1cc(C(=O)Nc2ccc(-c3ccncc3)c(C(F)(F)F)c2)c(=O)c2ccccc21 | > 2.5 | 110 | 44 | 7.9 (≈ 18.7 µM) | 15 | 1.5 | 12 (≈ 28.3 µM) | 0.45 | 6.4 (≈ 15.1 µM) |  |  | 
3 | Cn1cc(C(=O)Nc2ccc(-c3ccccc3)c(C(F)(F)F)c2)c(=O)c2ncccc21 | > 2.5 | 86 | < 14 |  | 16 | 1.4 |  | 4.1 |  |  |  | 
4 | Cn1cc(C(=O)Nc2ccc(-c3ccccc3)c(C(F)(F)F)n2)c(=O)c2cnccc21 | > 2.5 | 120 | < 14 | 2.4 (≈ 5.66 µM) | 6.7 | 1 | 10 (≈ 23.6 µM) | 0.02 | < 1 | -67 | 130 | fraction unbound [12]: 0.02; Activity (Rattus norvegicus [13]): -76%; clearance [14]: 2.5 mL/min/kg; Ratio AUC (Rattus norvegicus [16]): 11; concentration at 24 h [17]: 640 ng/mL; bioavailability [19]: 110%; Vd [20]: 5.1 L/kg; half-life [21]: 24 h; AUC(0-t) at 24 h [22]: 130000 ng·h/mL; AUC(0-t) at 24 h [23]: 12000 ng·h/mL; Activity (Rattus norvegicus [24]): Dose-dependent effect; concentration at 24 h [25]: 47 ng/mL
5 | CCCCCCCCc1ccc(CC[C@](N)(CO)COP(=O)(O)O)cc1 |  |  |  |  |  |  |  |  |  |  |  | Efficacy [26]: 35%
6 | COc1ccncc1C(=O)NC(=O)Nc1ccc(-c2ccccc2)c(C(F)(F)F)c1 | > 25 |  |  | 6.6 (≈ 15.9 µM) | 2.3 |  | 16 (≈ 38.5 µM) |  | 17 (≈ 40.9 µM) | -78 | 63 | 
7 | Cn1cc(C(=O)Nc2cnc(-c3ccccc3)c(C(F)(F)F)c2)c(=O)c2ccccc21 | > 2.5 | 170 | < 14 | < 1 | 11 | 1.9 | 13 (≈ 30.7 µM) | 2.9 | < 1 |  |  | 
8 | Cn1cc(C(=O)Nc2ccc(-c3ccccc3)c(C(F)(F)F)c2)c(=O)c2ccccc21 | 1.5 | 110 | < 14 | < 1 | 1.2 | 0.4 | 11 (≈ 26 µM) | 0.07 | 1.3 (≈ 3.08 µM) | -3 | 18 | Efficacy [26]: 92%; fraction unbound [12]: 0.03; Activity (Rattus norvegicus [13]): -51%; clearance [14]: 15.5 mL/min/kg; Ratio AUC (Rattus norvegicus [16]): 4.7; concentration at 24 h [17]: 48 ng/mL; bioavailability [19]: 60%; Vd [20]: 11 L/kg; half-life [21]: 15 h; AUC(0-t) at 24 h [22]: 5800 ng·h/mL; AUC(0-t) at 24 h [23]: 1200 ng·h/mL; Activity (Rattus norvegicus [24]): Dose-dependent effect; concentration at 24 h [25]: 5.5 ng/mL
9 | Cn1cc(C(=O)Nc2ccc(-c3ccccn3)c(C(F)(F)F)c2)c(=O)c2cnccc21 | > 2.5 | 100 | 15 | < 1 | 16 | 1 | 6.7 (≈ 15.8 µM) | 0.2 | 120 (≈ 283 µM) | -32 | 150 | 
10 | Cn1cc(C(=O)Nc2ccc(-c3ccccc3)c(C(F)(F)F)c2)c(=O)c2cccnc21 | > 2.5 | 100 | < 14 | < 1 | 2.2 | 1.7 | 5.9 (≈ 13.9 µM) | 0.19 | < 1 |  |  | 

Reference: ChEMBL document CHEMBL1938299, “Quinolinone-based agonists of S1P₁: use of a N-scan SAR strategy to optimize in vitro and in vivo activity” (Bioorg Med Chem Lett, 2012)
